{"source": "ChEMBL document CHEMBL4020827", "about": "“Targeting Multiple Effector Pathways in Pancreatic Ductal Adenocarcinoma with a G-Quadruplex-Binding Small Molecule” (J Med Chem, 2018)", "key": {"MIA PaCa-2 [1]": {"test_system": "MIA PaCa-2", "experiment": "Effect on RPTOR gene expression in human MIAPaCa2 cells at 400 nM after 6 hrs by RNA sequence analysis relative to control", "type": "functional", "in_short": "(§1)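 RNA-seq: cells seeded overnight in 60 mm plates (PANC-1 0.35 x 10^6, MIA PaCa-2 1.5 x 10^6 cells/well), then exposed to 400 nM compound for 6 or 24 h against untreated controls. Cell lines mycoplasma-free by RNA-capture ELISA and STR-profiled. Differentially expressed genes called at FDR < 0.1.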"}, "MIA PaCa-2 [2]": {"test_system": "MIA PaCa-2", "experiment": "Effect on ARF6 gene expression in human MIAPaCa2 cells at 400 nM after 6 hrs by RNA sequence analysis relative to control", "type": "functional", "in_short": "(§2)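 PANC-1 (0.35 x 10^6) or MIA PaCa-2 (1.5 x 10^6) cells seeded overnight in 60 mm plates, then exposed to 400 nM compound for 6 or 24 h; untreated cells as controls. Cells were mycoplasma-free and STR-certified. Differential expression by RNA-seq, called at FDR < 0.1.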"}, "[3]": {"experiment": "Toxicity in iv dosed CD-1 nude mouse assessed as death measured up to 72 hrs", "type": "organism-based", "conditions": "in vivo", "in_short": "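CD1 nude mice, two per group, given single IV doses in saline (10, 20, 30, 35, 40, 45, 50 and 60 mg/kg), with repeat dosing weekly. Watched for adverse effects for up to 72 h. Tolerated dose taken as highest cohort in which all mice survived without observed ill-effects.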"}, "MIA PaCa-2 [4]": {"test_system": "MIA PaCa-2", "experiment": "Effect on AKT1 gene expression in human MIAPaCa2 cells at 400 nM after 24 hrs by RNA sequence analysis relative to control", "type": "functional", "in_short": "as §2"}, "MIA PaCa-2 [5]": {"test_system": "MIA PaCa-2", "experiment": "Effect on CBFA2T3 gene expression in human MIAPaCa2 cells at 400 nM after 6 hrs by RNA sequence analysis relative to control", "type": "functional", "in_short": "as §2"}, "PANC-1 [6]": {"test_system": "PANC-1", "experiment": "Effect on PARD6A gene expression in human PANC1 cells at 400 nM after 24 hrs by RNA sequence analysis relative to control", "type": "functional"}, "MIA PaCa-2 [7]": {"test_system": "MIA PaCa-2", "experiment": "Effect on PLXNA1 gene expression in human MIAPaCa2 cells at 400 nM after 6 hrs by RNA sequence analysis relative to control", "type": "functional"}, "PANC-1 [8]": {"test_system": "PANC-1", "experiment": "Effect on MAPK11 gene expression in human PANC1 cells at 400 nM after 6 hrs by RNA sequence analysis relative to control", "type": "functional"}, "MIA PaCa-2 [9]": {"test_system": "MIA PaCa-2", "experiment": "Effect on PIK3R2 gene expression in human MIAPaCa2 cells at 400 nM after 24 hrs by RNA sequence analysis relative to control", "type": "functional"}, "MIA PaCa-2 [10]": {"test_system": "MIA PaCa-2", "experiment": "Effect on GLI2 gene expression in human MIAPaCa2 cells at 400 nM after 24 hrs by RNA sequence analysis relative to control", "type": "functional", "in_short": "as §2"}, "PANC-1 [11]": {"test_system": "PANC-1", "experiment": "Effect on PAK1 gene expression in human PANC1 cells at 400 nM after 24 hrs by RNA sequence analysis relative to control", "type": "functional"}, "MIA PaCa-2 [12]": {"test_system": "MIA PaCa-2", "experiment": "Effect on PAK1 gene expression in human MIAPaCa2 cells at 400 nM after 6 hrs by RNA sequence analysis relative to control", "type": "functional"}, "PANC-1 [13]": {"test_system": "PANC-1", "experiment": "Effect on CBFA2T3 gene expression in human PANC1 cells at 400 nM after 24 hrs by RNA sequence analysis relative to control", "type": "functional", "in_short": "as §2"}, "PANC-1 [14]": {"test_system": "PANC-1", "experiment": "Effect on TEAD3 gene expression in human PANC1 cells at 400 nM after 24 hrs by RNA sequence analysis relative to control", "type": "functional", "in_short": "as §1"}, "MIA PaCa-2 [15]": {"test_system": "MIA PaCa-2", "experiment": "Effect on GLI1 gene expression in human MIAPaCa2 cells at 400 nM after 24 hrs by RNA sequence analysis relative to control", "type": "functional", "in_short": "as §2"}, "MIA PaCa-2 [16]": {"test_system": "MIA PaCa-2", "experiment": "Effect on SHANK2 gene expression in human MIAPaCa2 cells at 400 nM after 6 hrs by RNA sequence analysis relative to control", "type": "functional", "in_short": "as §1"}, "MIA PaCa-2 [17]": {"test_system": "MIA PaCa-2", "experiment": "Effect on PIK3R3 gene expression in human MIAPaCa2 cells at 400 nM after 24 hrs by RNA sequence analysis relative to control", "type": "functional"}, "PANC-1 [18]": {"test_system": "PANC-1", "experiment": "Effect on ARF6 gene expression in human PANC1 cells at 400 nM after 24 hrs by RNA sequence analysis relative to control", "type": "functional", "in_short": "as §2"}, "MIA PaCa-2 [19]": {"test_system": "MIA PaCa-2", "experiment": "Effect on TEAD3 gene expression in human MIAPaCa2 cells at 400 nM after 24 hrs by RNA sequence analysis relative to control", "type": "functional", "in_short": "as §1"}, "PANC-1 [20]": {"test_system": "PANC-1", "experiment": "Effect on GLI4 gene expression in human PANC1 cells at 400 nM after 24 hrs by RNA sequence analysis relative to control", "type": "functional", "in_short": "as §2"}, "[21]": {"experiment": "Solubility of the compound in saline", "type": "physicochemical"}, "PANC-1 [22]": {"test_system": "PANC-1", "experiment": "Effect on ARF6 gene expression in human PANC1 cells at 400 nM after 6 hrs by RNA sequence analysis relative to control", "type": "functional", "in_short": "as §2"}, "MIA PaCa-2 [23]": {"test_system": "MIA PaCa-2", "experiment": "Effect on SHC2 gene expression in human MIAPaCa2 cells at 400 nM after 6 hrs by RNA sequence analysis relative to control", "type": "functional", "in_short": "as §1"}}, "data": [{"compound": "O=C1c2ccc3c4c(c(NCCN5CCCC5)cc(c24)C(=O)N1CCCN1CCOCC1)C(=O)N(CCCN1CCOCC1)C3=O", "values": [{"measurement": "log2FC", "setting": "MIA PaCa-2 [1]", "value": -1.41}, {"measurement": "log2FC", "setting": "MIA PaCa-2 [2]", "value": -0.89}, {"measurement": "MTD at 72 h", "setting": "[3]", "value": "45 to 50", "unit": "mg/kg"}, {"measurement": "log2FC", "setting": "MIA PaCa-2 [4]", "value": -0.98}, {"measurement": "log2FC", "setting": "MIA PaCa-2 [5]", "value": -2.74}, {"measurement": "log2FC", "setting": "PANC-1 [6]", "value": -1.41}, {"measurement": "log2FC", "setting": "MIA PaCa-2 [7]", "value": -0.98}, {"measurement": "log2FC", "setting": "PANC-1 [8]", "value": -0.38}, {"measurement": "log2FC", "setting": "MIA PaCa-2 [9]", "value": -1.14}, {"measurement": "log2FC", "setting": "MIA PaCa-2 [10]", "value": -1.24}, {"measurement": "log2FC", "setting": "PANC-1 [11]", "value": -1.11}, {"measurement": "log2FC", "setting": "MIA PaCa-2 [12]", "value": -0.59}, {"measurement": "log2FC", "setting": "PANC-1 [13]", "value": -2.25}, {"measurement": "log2FC", "setting": "PANC-1 [14]", "value": 0.07}, {"measurement": "log2FC", "setting": "MIA PaCa-2 [15]", "value": -0.64}, {"measurement": "log2FC", "setting": "MIA PaCa-2 [16]", "value": -1.87}, {"measurement": "log2FC", "setting": "MIA PaCa-2 [17]", "value": -1.47}, {"measurement": "log2FC", "setting": "PANC-1 [18]", "value": -0.69}, {"measurement": "log2FC", "setting": "MIA PaCa-2 [19]", "value": -0.66}, {"measurement": "log2FC", "setting": "PANC-1 [20]", "value": -1.71}, {"measurement": "solubility", "setting": "[21]", "value": "> 10000", "unit": "µg/mL"}, {"measurement": "log2FC", "setting": "PANC-1 [22]", "value": -0.74}, {"measurement": "log2FC", "setting": "MIA PaCa-2 [23]", "value": -0.83}]}]}
